Data on 167 variants can be found in the RNAGym collection of RNA variant scans (doi:10.1038/nmeth.2970).

First the molecules themselves.
B1: NELF-E aptamer (parent)
chain: CCCAACGACUGCCGAGCGAGAUUACGCUUGAGCGCCCCACUGAGGAUGCCCACGGGCGAUUGGGGCACGG

The series covers variants of B1. Description: HiTS-RAP. The conditions noted are these: with NELF-E (Drosophila). The gist of the method:
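Kd came from weighted Hill fits to the first binding curve, with intensities normalised to sequencing intensity and averaged per sequence, keeping only fits whose variance was below 1,000,000. That curve was imaged on an Illumina GAIIx flowcell, where sequenced aptamer DNA templates with a T7 promoter and ter site had been transcribed in situ by T7 RNA polymerase and halted by GST-Tus (30 minutes, 37°C). Before each image, clusters equilibrated for 30 minutes at room temperature with NELF-E-mOrange at 0.064 to 1000 nM in HEPES binding buffer.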
Consider G7U G14A, for which the Kd turned out to be 6.59 nM.
Next, G7U G14U: 6.73 nM; G7U C53U: 4.6 nM.
Take G7U G20A: the Kd is 7.33 nM.
Regarding G7U G20U, the Kd amounted to 7.06 nM.
For A8U A43G, the equilibrium dissociation constant (Kd) was found to be 25.7 nM.
For A8U A43U the value was 104 nM; for G7U G18A, 5.43 nM.
With G7U G18U, the dissociation constant (Kd) stood at 6.84 nM.
Next, G7U A52U: 19.3 nM; G7U A52G: 4.13 nM.
Next, G7U C33G: 5.51 nM; G7U C33U: 6.35 nM.
Next, G7U G30A: 6.35 nM.
Take G7U G30U: the Kd is 7.92 nM.
With A8G C33U, the Kd was 5.16 nM.
For A8G A52G the value was 4.33 nM.
Take A8G A52U: the dissociation constant (Kd) is 15.5 nM.
On to A8G A59G, for which the equilibrium dissociation constant (Kd) was 89.2 nM.
For A8G A59U the value was 57.1 nM; for A8U C33U, 6.3 nM; for A8U G11U, 6.61 nM.
For A8U G11A the value was 6.46 nM.
Next, A8G C25U: 5.14 nM; A8U G14A: 7.4 nM.
In the case of A8U G14U, the equilibrium dissociation constant (Kd) was found to be 6.76 nM.
For A8C U23G, the Kd worked out at 7.61 nM.
In the case of G7U C36U, the equilibrium dissociation constant (Kd) stood at 7.87 nM.
Next, A8U C66U: 5.31 nM.
For A8U A39U the value was 28.6 nM; for G7U U61A, 39.5 nM; for G7U U61C, 79 nM.
With A8G C49U, the dissociation constant (Kd) came to 16.8 nM.
For A8U A31G the value was 8.05 nM.
For A8U A31U, the Kd turned out to be 7.11 nM.
Consider A8U G20U, for which the equilibrium dissociation constant (Kd) came out at 6.62 nM.
On to G7C A8G, for which the Kd is 5.81 nM.
Regarding G7U C27G, the Kd is 5.97 nM.
For G7U C27U the value was 5.11 nM; for C9G A24U, 7.67 nM; for C9G A24G, 5.84 nM.
For G7U C51U the value was 7.54 nM.
For A8G G16A the value was 5.75 nM; for A8G G16U, 6.76 nM.
Regarding A8G U29A, the Kd is 7.95 nM.
A8G U29G: the dissociation constant (Kd) stood at 5.77 nM.
Next, A8G U29C: 5.69 nM; G7U C37G: 11.1 nM.
For G7U C37U the value was 10.5 nM; for G7U C37A, 20.8 nM; for A8U G34A, 6.21 nM.
Regarding A8G G55U, the equilibrium dissociation constant (Kd) turned out to be 7.12 nM.
As for A8G G55A, the dissociation constant (Kd) is 10 nM.
As to A8G G65A, the Kd came out at 5.32 nM.
Consider A8G G65U, for which the Kd is 8.03 nM.
For A8U C40G the value was 8.55 nM.
With G7U G62U, the dissociation constant (Kd) was determined as 7.8 nM.
For G7U G62A the value was 25.2 nM.
On to A8G A39G, for which the Kd stood at 12.8 nM.
Next, A8G A39U: 21.7 nM; A8U C53U: 3.63 nM; G7A A39G: 12.1 nM.
Next, A8U U61A: 29.9 nM; A8U U61C: 71.4 nM; G7U C17G: 6.28 nM.
Next, G7U C17U: 6.16 nM; A8G G18U: 7.18 nM; A8G G18A: 6.78 nM.
On to A8G G14A, for which the Kd was determined as 6.2 nM.
Next, A8G G14U: 7.09 nM; G7U U47G: 7.97 nM; G7U U47A: 12.9 nM.
With A8U A19G, the dissociation constant Kd stood at 6.26 nM.
Next, A8U A19U: 6.78 nM; A8G A31U: 5.68 nM; A8G A31G: 7.13 nM.
For C9A the value was 5.07 nM.
As for C9G, the Kd was 5.17 nM.
In the case of A8G C51U, the equilibrium dissociation constant (Kd) is 6.89 nM.
Next, A8U G54A: 11.3 nM.
Regarding A8U C12U, the Kd was 5.4 nM.
For the variant A8U C12G, the dissociation constant (Kd) worked out at 6.15 nM.
For G7U U23C, the Kd came to 4.06 nM.
For G7U U23G, the Kd worked out at 6.08 nM.
For the variant A8G U23C, the equilibrium dissociation constant (Kd) was found to be 4.62 nM.
Next, A8G U23G: 5.8 nM; A8G A24U: 5.52 nM.
Take A8G A24G: the equilibrium dissociation constant (Kd) stood at 6.27 nM.
For G7A U10G the value was 5.66 nM.
For A8G G58U the value was 20.1 nM; for G7U C50U, 9.77 nM.
With G7U A19U, the Kd was determined as 6.31 nM.
Next, G7U A19G: 6.23 nM.
On to G7U A43G, for which the Kd was determined as 58 nM.
Next, G7U A43U: 84.5 nM; A8G G64A: 7.44 nM.
For the variant C9G A21U, the Kd came out at 6.36 nM.
With C9G A21G, the Kd was 6.86 nM.
For A8U C50U the value was 10.4 nM; for A8G C53U, 4.94 nM.
For G7U U22G the value was 6.14 nM; for G7U U22C, 5.8 nM.
Next, G7U U22A: 6.43 nM; A8G: 5.44 nM.
As for A8U, the dissociation constant Kd is 5.54 nM.
Next, A8C: 6.72 nM; A8U C27U: 4.24 nM; G7A G16U: 5.55 nM.
Next, A8U C36U: 8.33 nM; A8G C13G: 5.95 nM; A8G C13U: 4.41 nM.
On to A8G C13A, for which the Kd was 6.62 nM.
As for G7U G65A, the Kd is 4.96 nM.
Next, G7U G65U: 7.38 nM.
Next, G7U G48A: 12 nM; G7U C40U: 80.4 nM.
In the case of A8G C36U, the dissociation constant (Kd) is 6.33 nM.
Next, G7A G63A: 14.4 nM.
Consider A8U G44U, for which the dissociation constant Kd was 25.7 nM.
For C9G A43U the value was 80.5 nM; for C9G A43G, 30.4 nM; for G7C G11U, 7.68 nM.
For A8U G16A the value was 6.74 nM; for A8U G16U, 7.54 nM.
As for A8G A67U, the Kd worked out at 6.63 nM.
A8G A67G: the equilibrium dissociation constant (Kd) was 6.62 nM.
A8C U29G: the Kd came to 8.24 nM.
Turning to A8C U10G, the equilibrium dissociation constant (Kd) is 6.49 nM.
Next, G7U C9G: 6.28 nM.
With G7U C9U, the Kd worked out at 6.52 nM.
In the case of C9G A39U, the Kd was determined as 29.8 nM.
Next, C9G A39G: 9.62 nM.
For A8G A46G the value was 17.8 nM; for A8C U22G, 7.46 nM.
Take G7U A39U: the Kd was determined as 26.9 nM.
For G7U A39G the value was 11.4 nM; for C9A U10G, 5.43 nM; for G7U C38U, 8.98 nM.
For G7U G34A the value was 7.85 nM; for G7U G34U, 7.8 nM.
With G7U A8U, the Kd stood at 6.38 nM.
For G7U A8C the value was 7.45 nM; for G7U A8G, 5.66 nM.
For G7U G55U, the equilibrium dissociation constant (Kd) is 6.97 nM.
Next, G7U G55A: 7.6 nM.
In the case of C9G A46G, the Kd worked out at 47.4 nM.
For C9G A46U the value was 68.3 nM.
G7U U29A: the Kd amounted to 5.71 nM.
Next, G7U U29G: 6.33 nM; G7U U29C: 6.86 nM.
Next, A8U U22G: 6.1 nM; A8U U22C: 5.14 nM.
For G7A G11U the value was 7.32 nM; for A8U U28A, 5.05 nM.
As to A8U U28C, the Kd is 8.73 nM.
Consider A8U U28G, for which the Kd was 7.11 nM.
As to A8U A15U, the Kd was 7.15 nM.
A8U A15G: the dissociation constant Kd was found to be 5.78 nM.
For A8U C51U the value was 10.8 nM; for G7U U41A, 64.3 nM.
With G7U U41C, the Kd was 91.2 nM.
On to G7U U41G, for which the Kd was 6.05 nM.
Next, G7U A67G: 7.45 nM.
For G7U A67U, the Kd is 9.65 nM.
On to A8U G63A, for which the dissociation constant (Kd) amounted to 15.3 nM.
In the case of A8U G63U, the Kd was 11.1 nM.
Next, A8G C37U: 10.1 nM.
